According to ChEMBL document CHEMBL5042548, “Multiparameter Optimization of Oxidative Phosphorylation Inhibitors for the Treatment of Pancreatic Cancer” (J Med Chem, 2022):
Calls of active or inactive are those of the source. No cut-off for these calls is given here.

How the values were obtained:
MIA PaCa-2 [1] = assay: Cytotoxicity against human MIA PaCa-2 cells assessed as inhibition of cell growth incubated for overnight in galactose-containing medium followed by compound addition and measured after 3 days by MTT assay; type: functional, cell-based; settings: MIA PaCa-2, 72 h
How it was run: (§1)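 MIA PaCa-2 3-day MTT in glucose medium (RPMI 1640 + 10% FBS) or galactose medium (glucose-free RPMI + 10 mM galactose + 10% FBS). Galactose wells are seeded at 8000 cells/well. MTT read-out is at 570 nm after DMSO solubilization. IC50 is by nonlinear regression; ≥3 independent experiments.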

[2] = Clearance in CD-1 mouse at 10 mg/kg, po; type: ADME, organism-based; settings: in vivo
How it was run: (§2)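 Plasma PK in CD-1 mice after single i.v. (2 mg/kg) or p.o. (10 mg/kg) dosing. Parameters come from non-compartmental analysis. Bioavailability = (AUC_po×Dose_iv)/(AUC_iv×Dose_po)×100%. Terminal t1/2 is taken from ≥3 points in the terminal phase.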

[3] = AUC(0 to t) in CD-1 mouse at 2 mg/kg, iv; type: ADME, organism-based; set-up: dose 2 mg/kg; settings: in vivo; how it was run: as §2
[4] = Metabolic stability in mouse liver microsomes assessed as half life at 10 uM measured up to 60 mins in presence of NADPH by LC-MS/MS analysis; type: ADME, Microsome; settings: liver microsomes
Panc02 = assay: Antitumor activity against Panc02 cells allografted in C57BL/6 mouse syngeneic model assessed as tumor growth inhibition at 10 mg/kg, po administered once daily for 28 days and measured twice per week; type: functional, organism-based; settings: time 28.0 day
How it was run: (§3)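 Female C57BL/6 mice, 6-10 weeks old, get 5×10^6 Pan02 cells s.c. in the right flank and are randomized at ~100 mm3 (n = 5/group). Dosing is daily for 28 days. Vehicle is 10% DMSO/50% PG/40% saline, except 15 mg/kg uses 10% DMSO/60% PG/30% saline. Caliper volume (length×width²)/2 and body weight are recorded twice weekly.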

[5] = Metabolic stability in human liver microsomes assessed as half life at 10 uM measured up to 60 mins in presence of NADPH by LC-MS/MS analysis; type: ADME, Microsome; settings: liver microsomes
[6] = Inhibition of oxidative phosphorylation complex I in human MIA PaCa-2 cells assessed as reduction in NAD+/NADH ratio incubated for 48 hrs in glucose-containing medium by NAD/NADH-Glo assay; type: cell-based; settings: MIA PaCa-2, 48 h
How it was run: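 MIA PaCa-2 cells at 5×10^3/well are treated next day for 48 h in RPMI 1640 + 10% FBS. After a PBS wash, cells are lysed with bicarbonate buffer/1% DTAB. Lysate is split: NAD+ with 0.4 N HCl at 60 °C for 15 min, NADH heated directly, then neutralized. NAD/NADH-Glo luminescence is read after 30 min. IC50 is by nonlinear regression.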

[7] = Volume of distribution at steady state in CD-1 mouse at 2 mg/kg, iv; type: ADME, organism-based; settings: in vivo, read-out: Vdss; how it was run: as §2
[8] = Clearance in CD-1 mouse at 2 mg/kg, iv; type: ADME, organism-based; settings: in vivo; how it was run: as §2
[9] = Terminal elimination half life in CD-1 mouse at 10 mg/kg, po; type: ADME, organism-based; settings: in vivo, read-out: LambdaZ (converted); how it was run: as §2
[10] = Initial plasma concentration in CD-1 mouse at 2 mg/kg, iv; type: ADME, organism-based; how it was run: as §2
BXPC-3 = assay: Cytotoxicity against human BXPC-3 cells assessed as inhibition of cell growth incubated for overnight in glucose-containing medium followed by compound addition and measured after 7 days by MTT assay; type: functional, cell-based; settings: BXPC-3, 168 h
How it was run: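 7-day MTT in glucose medium (RPMI 1640 + 10% FBS). Seeding is 200 cells/well for MIA PaCa-2 and 300 cells/well for BxPC-3, overnight at 37 °C, 5% CO2, before compound. MTT 3 mg/mL is added for 4 h, then DMSO, and absorbance is read at 570 nm. IC50 is by nonlinear regression; ≥3 independent experiments.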

[11] = AUC (0 to infinity) in CD-1 mouse at 10 mg/kg, po; type: ADME, organism-based; set-up: route oral, time infinity, dose 10 mg/kg; settings: in vivo; how it was run: as §2
MIA PaCa-2 [12] = assay: Cytotoxicity against human MIA PaCa-2 cells assessed as inhibition of cell growth incubated for overnight in glucose-containing medium followed by compound addition and measured after 3 days by MTT assay; type: functional, cell-based; settings: MIA PaCa-2, 72 h; how it was run: as §1
[13] = AUC(0 to t) in CD-1 mouse at 10 mg/kg, po; type: ADME, organism-based; set-up: dose 10 mg/kg; settings: in vivo; how it was run: as §2
[14] = AUC (0 to infinity) in CD-1 mouse at 2 mg/kg, iv; type: ADME, organism-based; set-up: route intravenous, time infinity, dose 2 mg/kg; settings: in vivo; how it was run: as §2
[15] = Oral bioavailability in CD-1 mouse at 10 mg/kg; type: ADME, organism-based; settings: in vivo; how it was run: as §2
[16] = Toxicity in C57BL/6 mouse allografted with mouse Panc02 cells assessed as body weight loss at 10 mg/kg, po administered once a day for 28 days and measured twice per week; type: organism-based; settings: in vivo, 672 h, time 28 day; how it was run: as §3
[17] = Toxicity in C57BL/6 mouse allografted with mouse Panc02 cells assessed as drug tolerability at 10 mg/kg, po administered once a day for 28 days; type: organism-based; settings: in vivo, 672 h, time 28 day
[18] = Inhibition of oxidative phosphorylation in human MIA PaCa-2 cells assessed as reduction in ATP production incubated for 24 hrs in glucose-containing medium by celltiter-glo luminescence cell viability assay; type: functional, cell-based; settings: MIA PaCa-2, 24 h
How it was run: (§4)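 MIA PaCa-2 cells are seeded at 10000 cells/well in glucose RPMI + 10% FBS or in glucose-free RPMI + 10 mM galactose + 10% FBS. Total ATP is measured by CellTiter-Glo luminescence 24 h after compound. IC50 is by nonlinear regression; ≥3 independent experiments.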

[19] = Inhibition of oxidative phosphorylation in human MIA PaCa-2 cells assessed as reduction in ATP production incubated for 24 hrs in galactose-containing medium by celltiter-glo luminescence cell viability assay; type: functional, cell-based; settings: MIA PaCa-2, 24 h; how it was run: as §4
[20] = Terminal elimination half life in CD-1 mouse at 2 mg/kg, iv; type: ADME, organism-based; settings: in vivo, read-out: LambdaZ (converted); how it was run: as §2

In the case of CC(C)S(=O)(=O)c1ccc(S(=O)(=O)N2CCC[C@@H](C(=O)N3CCC(F)(F)CC3)C2)cc1, the IC50 (MIA PaCa-2 [1]) is reported as 9.1 nM, the CL/F [2] is reported as 835 mL/min/kg and the AUC(0-t) [3] is reported as 0.65 µM·h. For the same molecule, the half-life at 10 µM [4] was > 1 h, the Activity (Panc02) was “Active” and the half-life at 10 µM [5] was > 1 h. It also gave an IC50 [6] of 3.6 nM, a Vd [7] of 5.2 L/kg and a clearance [8] of 106 mL/min/kg. The half-life [9] was 3.06 h, the C0 [10] was 354 ng/mL and the IC50 (BXPC-3) was 50 nM. The AUC(0-inf) [11] was 0.417 µM·h, the IC50 (MIA PaCa-2 [12]) was > 3000 nM and the AUC(0-t) [13] was 0.368 µM·h. For the same molecule, the AUC(0-inf) [14] was 0.657 µM·h, the F [15] was 11.3% and the Activity [16] was “Non-Toxic”. For the same molecule, the Activity [17] was “Non-Toxic”, the IC50 [18] was > 3000 nM and the IC50 [19] was 11 nM. For the same molecule, the half-life [20] was 1.42 h.
